Legend:
MOLT-4 = experiment: Cytotoxicity against human MOLT4 cells after 24 hrs by SRB assay; type: functional; conditions: MOLT-4, 24 h
Procedure, shortened: (§1)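 NCI 60-line screen. Cells in RPMI 1640 with 5% FBS and 2 mM L-glutamine, seeded at 5,000–40,000 cells/well by doubling time, then incubated 24 h at 37 °C, 5% CO2 before dosing. Time-zero plates fixed with TCA at drug addition. DMSO stocks diluted in medium with gentamicin to five concentrations, […]. Protein read by SRB staining. GI50, TGI and LC50 derived relative to control and time-zero.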

NCI-H226 = experiment: Cytotoxicity against human NCI-H226 cells after 24 hrs by SRB assay; type: functional; conditions: NCI-H226, 24 h; procedure, shortened: as §1
NCI-H23 = experiment: Cytotoxicity against human NCI-H23 cells after 24 hrs by SRB assay; type: functional; conditions: NCI-H23, 24 h; procedure, shortened: as §1
COLO 205 = experiment: Cytotoxicity against human COLO205 cells after 24 hrs by SRB assay; type: functional; conditions: COLO 205, 24 h; procedure, shortened: as §1
HCT-116 = experiment: Cytotoxicity against human HCT116 cells after 24 hrs by SRB assay; type: functional; conditions: HCT-116, 24 h; procedure, shortened: as §1
HT-29 = experiment: Cytotoxicity against human HT-29 cells after 24 hrs by SRB assay; type: functional; conditions: HT-29, 24 h; procedure, shortened: as §1
KM12 [1] = experiment: (§2) Cytotoxicity against human KM12 cells after 24 hrs by SRB assay; type: functional; conditions: KM12, 24 h; procedure, shortened: as §1
HCC 2998 = experiment: Cytotoxicity against human HCC2998 cells after 24 hrs by SRB assay; type: functional; conditions: HCC 2998, 24 h; procedure, shortened: as §1
U-251 [2] = experiment: (§3) Cytotoxicity against human U251 cells after 24 hrs by SRB assay; type: functional; conditions: U-251, 24 h
Procedure, shortened: (§4)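 NCI 60-cell screen. Cells are grown in RPMI 1640 with 5% FBS and 2 mM L-glutamine and seeded at 5,000–40,000 cells/well according to doubling time. They are preincubated 24 h at 37 °C in 5% CO2, and Tz plates are TCA-fixed at drug addition. Drug stock is in DMSO, diluted in medium with gentamicin, and tested at five concentrations (100, 10, 1.0, 0.1, […]). Protein is read by SRB staining. GI50, TGI and LC50 are derived relative to time-zero and control wells.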

SNB-19 = experiment: Cytotoxicity against human SNB19 cells after 24 hrs by SRB assay; type: functional; conditions: SNB-19, 24 h; procedure, shortened: as §4
SNB-75 = experiment: Cytotoxicity against human SNB75 cells after 24 hrs by SRB assay; type: functional; conditions: SNB-75, 24 h; procedure, shortened: as §4
SK-MEL-5 = experiment: Cytotoxicity against human SK-MEL-5 cells after 24 hrs by SRB assay; type: functional; conditions: SK-MEL-5, 24 h; procedure, shortened: as §1
SN12C = experiment: Cytotoxicity against human SN12C cells after 24 hrs by SRB assay; type: functional; procedure, shortened: as §1
DU-145 = experiment: Cytotoxicity against human DU145 cells after 24 hrs by SRB assay; type: functional; conditions: DU-145, 24 h; procedure, shortened: as §1
BT-549 = experiment: Cytotoxicity against human BT549 cells after 24 hrs by SRB assay; type: functional; conditions: BT-549, 24 h; procedure, shortened: as §1
T47D = experiment: Cytotoxicity against human T47D cells after 24 hrs by SRB assay; type: functional; procedure, shortened: as §4
RPMI-8226 [3] = experiment: (§5) Cytotoxicity against human RPMI8226 cells after 24 hrs by SRB assay; type: cell-based; conditions: rpmi-8226, 24 h
Procedure, shortened: (§6)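 NCI 60-cell screen. Cells grown in RPMI 1640 with 5% FBS and 2 mM L-glutamine, seeded at 5,000–40,000 cells/well, preincubated 24 h at 37 °C in 5% CO2. Drug stock in DMSO, diluted in medium with gentamicin; five final concentrations, 100, 10, 1.0, 0.1 and […]. Time-zero plates were TCA-fixed. Protein read by SRB staining; GI50, TGI and LC50 taken relative to time-zero.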

HL-60 [4] = experiment: (§7) Cytotoxicity against human HL60 cells after 24 hrs by SRB assay; type: cell-based; conditions: hl-60, 24 h; procedure, shortened: as §6
HOP-62 = experiment: Cytotoxicity against human HOP62 cells after 24 hrs by SRB assay; type: cell-based; conditions: hop-62, 24 h; procedure, shortened: as §6
NCI-H522 = experiment: Cytotoxicity against human NCI-H522 cells after 24 hrs by SRB assay; type: cell-based; conditions: nci-h522, 24 h; procedure, shortened: as §6
HOP-92 = experiment: Cytotoxicity against human HOP92 cells after 24 hrs by SRB assay; type: cell-based; conditions: hop-92, 24 h; procedure, shortened: as §6
A549 = experiment: Cytotoxicity against human A549 cells after 24 hrs by SRB assay; type: cell-based; conditions: a549, 24 h; procedure, shortened: as §6
KM12 [5] = experiment: as §2; type: cell-based; conditions: km12, 24 h; procedure, shortened: as §6
U-251 [6] = experiment: as §3; type: cell-based; conditions: u-251, 24 h
Procedure, shortened: (§8)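 NCI 60-cell-line screen: cells grown in RPMI 1640 with 5% FBS and 2 mM L-glutamine, seeded at 5,000–40,000 cells/well by doubling time, and preincubated 24 h at 37 °C in 5% CO2. Time-zero plates were TCA-fixed. DMSO stocks were diluted in medium with gentamicin to five concentrations (100, 10, 1.0, 0.1, […]). Protein was read by SRB, and GI50, TGI and LC50 were derived against time-zero.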

LOX IMVI = experiment: Cytotoxicity against human LOXIMVI cells after 24 hrs by SRB assay; type: cell-based; procedure, shortened: as §6
RPMI-8226 [7] = experiment: as §5; type: functional; conditions: RPMI-8226, 24 h; procedure, shortened: as §1
HL-60 [8] = experiment: as §7; type: functional; conditions: HL-60, 24 h; procedure, shortened: as §1
UACC-62 = experiment: Cytotoxicity against human UACC62 cells after 24 hrs by SRB assay; type: cell-based; conditions: uacc-62, 24 h; procedure, shortened: as §8
SK-MEL-2 = experiment: Cytotoxicity against human SK-MEL-2 cells after 24 hrs by SRB assay; type: cell-based; conditions: sk-mel-2, 24 h; procedure, shortened: as §6
M14 = experiment: Cytotoxicity against human M14 cells after 24 hrs by SRB assay; type: cell-based; conditions: m14, 24 h; procedure, shortened: as §6
OVCAR-5 = experiment: Cytotoxicity against human OVCAR5 cells after 24 hrs by SRB assay; type: cell-based; conditions: ovcar-5, 24 h; procedure, shortened: as §6
SK-OV-3 = experiment: Cytotoxicity against human SKOV3 cells after 24 hrs by SRB assay; type: cell-based; conditions: sk-ov-3, 24 h; procedure, shortened: as §8
RXF 393 = experiment: Cytotoxicity against human RXF393 cells after 24 hrs by SRB assay; type: cell-based; conditions: rxf 393, 24 h; procedure, shortened: as §6
MDA-MB-231 = experiment: Cytotoxicity against human MDA-MB-231 cells after 24 hrs by SRB assay; type: cell-based; conditions: mda-mb-231, 24 h; procedure, shortened: as §6
MDA-MB-468 = experiment: Cytotoxicity against human MDA-MB-468 cells after 24 hrs by SRB assay; type: cell-based; conditions: mda-mb-468, 24 h; procedure, shortened: as §6
[9] = Cytotoxicity against human Hs 578T cells after 24 hrs by SRB assay; type: cell-based; procedure, shortened: as §6

## O=C(/C=C/c1cc2ccccc2[nH]c1=O)c1ccc(Cl)cc1
MOLT-4
  GI50: 3.11 µM
  TGI: > 100 µM
NCI-H226
  GI50: 11.6 µM
  TGI: 38.9 µM
NCI-H23
  GI50: 5.37 µM
  TGI: 93.3 µM
COLO 205
  GI50: 10.1 µM
  TGI: 51.3 µM
HCT-116
  GI50: 3.26 µM
  TGI: 14.8 µM
HT-29
  GI50: 3.84 µM
  TGI: 22.5 µM
KM12 [1]
  GI50: 3.23 µM
  TGI: 16.3 µM
HCC 2998
  GI50: 6.55 µM
  TGI: 22.3 µM
U-251 [2]
  GI50: 2.52 µM
  TGI: 11.4 µM
SNB-19
  GI50: 5.11 µM
  TGI: > 100 µM
SNB-75
  GI50: 6.21 µM
  TGI: 48.8 µM
SK-MEL-5
  GI50: 18.9 µM
  TGI: > 100 µM
SN12C
  GI50: 8.16 µM
  TGI: > 100 µM
DU-145
  GI50: 4.08 µM
  TGI: 48.9 µM
BT-549
  GI50: 3.86 µM
  TGI: 17.1 µM
T47D
  GI50: 7.31 µM
  TGI: > 100 µM
RPMI-8226 [3]
  LC50: > 100 µM
HL-60 [4]
  LC50: > 100 µM
HOP-62
  LC50: > 100 µM
NCI-H522
  LC50: 47.2 µM
HOP-92
  LC50: > 100 µM
A549
  LC50: > 100 µM
KM12 [5]
  LC50: 98.9 µM
U-251 [6]
  LC50: 39.7 µM
LOX IMVI
  LC50: > 100 µM
RPMI-8226 [7]
  GI50: 2.23 µM
  TGI: 16.1 µM
HL-60 [8]
  GI50: 2.47 µM
  TGI: > 100 µM
UACC-62
  LC50: > 100 µM
SK-MEL-2
  LC50: 72.6 µM
M14
  LC50: > 100 µM
OVCAR-5
  LC50: > 100 µM
SK-OV-3
  LC50: > 100 µM
RXF 393
  LC50: > 100 µM
MDA-MB-231
  LC50: > 100 µM
MDA-MB-468
  LC50: 53.2 µM
[9]
  LC50: > 100 µM

## COc1ccc(C(=O)/C=C/c2cc3ccccc3[nH]c2=O)cc1
MOLT-4
  GI50: 3.39 µM
  TGI: > 100 µM
NCI-H226
  GI50: 5.57 µM
  TGI: > 100 µM
NCI-H23
  GI50: 2.9 µM
  TGI: 14.9 µM
COLO 205
  GI50: 3.66 µM
  TGI: 13.4 µM
HCT-116
  GI50: 2.31 µM
  TGI: 5.7 µM
HT-29
  GI50: 3.67 µM
  TGI: > 100 µM
KM12 [1]
  GI50: 2.85 µM
  TGI: 7.81 µM
HCC 2998
  GI50: 2.5 µM
  TGI: 6.49 µM
U-251 [2]
  GI50: 2.7 µM
  TGI: 10.9 µM
SNB-19
  GI50: 4.2 µM
  TGI: 19.1 µM
SNB-75
  GI50: 2.29 µM
  TGI: 10.1 µM
SK-MEL-5
  GI50: 5.73 µM
  TGI: 18.1 µM
SN12C
  GI50: 3.17 µM
  TGI: > 100 µM
DU-145
  GI50: 3.14 µM
  TGI: 11.2 µM
BT-549
  GI50: 2.7 µM
  TGI: 7.9 µM
T47D
  GI50: 3.55 µM
  TGI: > 100 µM
RPMI-8226 [3]
  LC50: > 100 µM
HL-60 [4]
  LC50: > 100 µM
HOP-62
  LC50: 59 µM
NCI-H522
  LC50: > 100 µM
HOP-92
  LC50: 80.9 µM
A549
  LC50: > 100 µM
KM12 [5]
  LC50: 26.9 µM
U-251 [6]
  LC50: > 100 µM
LOX IMVI
  LC50: 33.3 µM
RPMI-8226 [7]
  GI50: 2.79 µM
  TGI: > 100 µM
HL-60 [8]
  GI50: 3.36 µM
  TGI: > 100 µM
UACC-62
  LC50: 60.2 µM
SK-MEL-2
  LC50: > 100 µM
M14
  LC50: > 100 µM
OVCAR-5
  LC50: > 100 µM
SK-OV-3
  LC50: > 100 µM
RXF 393
  LC50: 33.5 µM
MDA-MB-231
  LC50: > 100 µM
MDA-MB-468
  LC50: 39.8 µM
[9]
  LC50: > 100 µM

Source: ChEMBL document CHEMBL2086296, “Synthesis of novel quinoline-2-one based chalcones of potential anti-tumor activity” (Eur J Med Chem, 2012)
